According to ChEMBL document CHEMBL3414564, “3'-functionalized adamantyl cannabinoid receptor probes” (J Med Chem, 2015):
Active and inactive are the calls of the source. No cut-off for these calls is given here.

Legend:
[1] = molecular target: T1, Cannabinoid receptor 1 (Rattus norvegicus, UniProt P20272); test: Displacement of [3H]CP-55,940 from CB1 receptor in rat brain membranes; type: cell membranes, Membrane
Method in brief: (§1)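 Competition binding against [3H]CP-55,940 on rat brain membranes (CB1) or on membranes of HEK293 cells expressing mouse or human CB2. IC50 by nonlinear regression, converted to Ki. For isothiocyanates the value is an apparent Ki (Ki*), which depends on pretreatment time. Triplicate points; mean of three independent experiments.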

[2] = molecular target: Cannabinoid receptor 2 (Mus musculus, UniProt P47936); test: Displacement of [3H]CP-55,940 from mouse CB2 receptor expressed in HEK293 cell membranes; method in brief: as §1
[3] = molecular target: T2, Cannabinoid receptor 2 (Homo sapiens, UniProt P34972); test: Displacement of [3H]CP-55,940 from human CB2 receptor expressed in HEK293 cell membranes; method in brief: as §1
[4] = molecular target: T2, Cannabinoid receptor 2; test: Inverse agonist activity at human CB2 receptor expressed in HEK293 cells assessed as inhibition of forskolin-induced cAMP accumulation incubated for 60 mins; type: functional, cell-based
Method in brief: (§2)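 Forskolin-stimulated cAMP in HEK293 cells stably expressing rCB1 or hCB2, detached non-enzymatically and washed in HBSS, 1000–1500 cells/well. Compound series given in stimulation buffer with 2 μM forskolin (final), 30 min at room temperature. Eu-cAMP tracer and anti-cAMP TR-FRET detection reagents were then added for 60 min at room temperature. EC50 by nonlinear regression; two independent experiments in triplicate.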

[5] = molecular target: T2, Cannabinoid receptor 2; test: Covalent binding affinity to human CB2 receptor expressed in HEK293 cell membranes assessed as covalent labeling at 10 times Ki level incubated for 30 mins at 37 degC followed by UV irradiation by [3H]CP-55,940 radioligand binding assay
Method in brief: (§3)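 Membranes were incubated with azido ligand at 10× its Ki for 30 min at 37 °C with gentle agitation, then given UV at 254 nm for 1 min. They were washed twice with 1% BSA in TME and once with TME, and pelleted. A blank membrane sample was run in parallel. Bmax came from [3H]CP-55,940 saturation binding at 0.5–23.8 nM with 25 μg protein, 1 h at 30 °C. Nonspecific binding was taken with 4 μM unlabeled CP-55,940. Labeling % = (Bmax control − Bmax ligand)/Bmax control × 100.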

[6] = molecular target: Cannabinoid receptor 1 (Rattus norvegicus) (UniProt P20272); test: Covalent binding affinity to CB1 receptor in rat brain membranes assessed as covalent labeling at 10 times Ki level incubated for 30 mins at 37 degC followed by UV irradiation by [3H]CP-55,940 radioligand binding assay; type: cell membranes; details: Membrane; method in brief: as §3
[7] = molecular target: Cannabinoid receptor 1 (Rattus norvegicus) (UniProt P20272); test: Agonist activity at rat CB1 receptor expressed in HEK293 cells assessed as inhibition of forskolin-induced cAMP accumulation incubated for 60 mins relative to 500 nM CP-55,940; type: functional, cell-based
[8] = molecular target: T1, Cannabinoid receptor 1; test: Agonist activity at rat CB1 receptor expressed in HEK293 cells assessed as inhibition of forskolin-induced cAMP accumulation incubated for 60 mins
[9] = molecular target: T2, Cannabinoid receptor 2; test: Inverse agonist activity at human CB2 receptor expressed in HEK293 cells assessed as inhibition of forskolin-induced cAMP accumulation incubated for 60 mins relative to 500 nM CP-55,940; type: functional, cell-based
[10] = molecular target: T2, Cannabinoid receptor 2; test: Activity at human CB2 receptor expressed in HEK293 cells assessed as inhibition of forskolin-induced cAMP accumulation up to 3 uM incubated for 60 mins; type: functional, cell-based; method in brief: as §2
[11] = molecular target: T1, Cannabinoid receptor 1; test: Displacement of [3H]CP-55,940 from CB1 receptor in rat brain membranes incubated for 90 mins; type: cell membranes, Membrane
Method in brief: (§4)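 Competition binding on rat brain membranes (CB1) against [3H]CP-55,940. Membranes were pretreated with the covalently reacting isothiocyanate ligand for the stated time (15, 30, 60 or 90 min) before the binding step. IC50 came from nonlinear regression and was converted to Ki. Values are reported as a time-dependent apparent Ki (Ki*).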

[12] = molecular target: Cannabinoid receptor 1 (Rattus norvegicus) (UniProt P20272); test: Irreversible binding affinity to CB1 receptor in rat brain membranes assessed as receptor occupancy at 10 times Ki level incubated for 30 mins by [3H]CP-55,940 radioligand binding assay; type: cell membranes; details: Membrane
Method in brief: (§5)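 Rat brain CB1 membranes were pretreated with isothiocyanate ligand at 10× its Ki at 37 °C for 15, 30 or 60 min. The control was 60 min without ligand. Unbound ligand was removed by BSA/TME washes and centrifugation. Bmax came from [3H]CP-55,940 saturation binding at 0.5–23.8 nM, 25 μg protein, 1 h at 30 °C, with 4 μM unlabeled CP-55,940 for nonspecific binding. Irreversible occupancy = percent Bmax reduction.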

[13] = molecular target: T1, Cannabinoid receptor 1; test: Displacement of [3H]CP-55,940 from CB1 receptor in rat brain membranes incubated for 30 mins; type: cell membranes, Membrane; method in brief: as §4
[14] = molecular target: Cannabinoid receptor 1 (Rattus norvegicus) (UniProt P20272); test: Irreversible binding affinity to CB1 receptor in rat brain membranes assessed as receptor occupancy at 10 times Ki level incubated for 15 mins by [3H]CP-55,940 radioligand binding assay; type: cell membranes; details: Membrane; method in brief: as §5
[15] = molecular target: T1, Cannabinoid receptor 1; test: Displacement of [3H]CP-55,940 from CB1 receptor in rat brain membranes incubated for 60 mins; type: cell membranes, Membrane; method in brief: as §4
[16] = molecular target: Cannabinoid receptor 1 (Rattus norvegicus) (UniProt P20272); test: Binding affinity to CB1 receptor in rat brain membranes assessed as receptor occupancy at 10 times Ki level incubated for 60 mins by [3H]CP-55,940 radioligand binding assay; type: cell membranes; details: Membrane; method in brief: as §5
[17] = molecular target: T1, Cannabinoid receptor 1; test: Displacement of [3H]CP-55,940 from CB1 receptor in rat brain membranes incubated for 15 mins; type: cell membranes, Membrane; method in brief: as §4

Sequence of Cannabinoid receptor 1 (Rattus norvegicus) (P20272 whole entry): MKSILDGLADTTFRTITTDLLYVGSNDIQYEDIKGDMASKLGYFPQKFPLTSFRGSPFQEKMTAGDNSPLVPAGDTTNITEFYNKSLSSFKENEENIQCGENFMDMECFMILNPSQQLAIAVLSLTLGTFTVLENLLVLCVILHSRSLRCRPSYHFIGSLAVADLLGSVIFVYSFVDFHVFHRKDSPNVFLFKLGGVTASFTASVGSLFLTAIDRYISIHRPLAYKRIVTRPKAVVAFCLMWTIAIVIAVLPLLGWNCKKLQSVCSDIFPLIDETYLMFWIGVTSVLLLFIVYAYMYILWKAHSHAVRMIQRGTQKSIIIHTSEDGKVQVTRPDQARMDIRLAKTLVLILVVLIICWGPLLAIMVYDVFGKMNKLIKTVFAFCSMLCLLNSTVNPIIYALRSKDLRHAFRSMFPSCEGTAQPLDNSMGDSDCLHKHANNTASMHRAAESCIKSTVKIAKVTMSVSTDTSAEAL
T1 sequence (P20272 whole entry): as above
Sequence of Cannabinoid receptor 2 (Mus musculus, UniProt P47936) (P47936 whole entry): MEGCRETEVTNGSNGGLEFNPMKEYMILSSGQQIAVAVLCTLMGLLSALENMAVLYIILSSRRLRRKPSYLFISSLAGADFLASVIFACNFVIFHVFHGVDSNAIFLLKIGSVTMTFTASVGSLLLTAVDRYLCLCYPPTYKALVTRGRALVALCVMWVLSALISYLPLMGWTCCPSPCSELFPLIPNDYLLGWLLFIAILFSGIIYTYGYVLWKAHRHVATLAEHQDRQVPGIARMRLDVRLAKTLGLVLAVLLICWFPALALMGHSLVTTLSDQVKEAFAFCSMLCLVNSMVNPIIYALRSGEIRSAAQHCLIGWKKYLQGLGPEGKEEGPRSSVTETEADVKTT
T2 sequence (P34972 whole entry): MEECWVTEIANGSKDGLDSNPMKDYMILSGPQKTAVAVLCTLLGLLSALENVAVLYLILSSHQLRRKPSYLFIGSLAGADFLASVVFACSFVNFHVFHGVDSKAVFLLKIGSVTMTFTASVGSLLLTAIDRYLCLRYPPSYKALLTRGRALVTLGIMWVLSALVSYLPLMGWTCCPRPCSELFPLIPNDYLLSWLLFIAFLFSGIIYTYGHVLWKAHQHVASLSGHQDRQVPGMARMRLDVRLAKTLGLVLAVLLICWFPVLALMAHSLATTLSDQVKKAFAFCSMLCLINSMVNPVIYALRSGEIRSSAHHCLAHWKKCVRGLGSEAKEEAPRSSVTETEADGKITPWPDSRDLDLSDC

Compound | Ki ([1]; read-out: Ki) | Ki ([2]; read-out: Ki) | Ki ([3]; read-out: Ki) | EC50 [4] | Activity [5] | Activity [6] | Emax [7] | EC50 [8] | Emax [9] | Activity [10] | also measured
CC1(C)Oc2cc([C@]34CC5CC(C[C@@](CN)(C5)C3)C4)cc(O)c2[C@@H]2C[C@H](O)CC[C@H]21 | > 1000 nM | > 1000 nM | > 1000 nM | – | – | – | – | – | – | – | –
CC1(C)Oc2cc([C@]34CC5CC(C[C@@](C(=O)O)(C5)C3)C4)cc(O)c2[C@@H]2C[C@H](O)CC[C@H]21 | > 1000 nM | > 1000 nM | > 1000 nM | – | – | – | – | – | – | – | –
CC1(C)Oc2cc([C@]34CC5CC(C[C@@](CN=C=S)(C5)C3)C4)cc(O)c2[C@@H]2C[C@H](O)CC[C@H]21 | – | – | – | > 400 nM | 74% | 63% | 94% | 0.8 nM | -91% | – | Ki ([1]; read-out: Ki(app)): 3 nM; Ki ([2]; read-out: Ki(app)): 34.6 nM; Ki ([3]; read-out: Ki(app)): 10.3 nM
COC(=O)N[C@]12CC3CC(C1)C[C@](c1cc(O)c4c(c1)OC(C)(C)[C@@H]1CC[C@@H](O)C[C@@H]41)(C3)C2 | 29.1 nM | 2.1 nM | 8.4 nM | 15.8 nM | – | – | 71% | 1.6 nM | -74% | – | –
CC1(C)Oc2cc(C34CC5CC(CC(C5)C3)C4)cc(O)c2[C@@H]2C[C@H](O)CC[C@H]21 | – | – | – | – | – | – | 69% | 2.7 nM | – | inactive | –
CC1(C)Oc2cc([C@]34CC5CC(C[C@@](C#N)(C5)C3)C4)cc(O)c2[C@@H]2C[C@H](O)CC[C@H]21 | 45.8 nM | 2.8 nM | 4.2 nM | 90.7 nM | – | – | 82% | 95.2 nM | -93% | – | –
CC1(C)Oc2cc([C@]34CC5CC(C[C@@](N)(C5)C3)C4)cc(O)c2[C@@H]2C[C@H](O)CC[C@H]21 | > 1000 nM | > 1000 nM | > 1000 nM | – | – | – | – | – | – | – | –
CC1(C)Oc2cc([C@]34CC5CC(C[C@@](C(N)=O)(C5)C3)C4)cc(O)c2[C@@H]2C[C@H](O)CC[C@H]21 | 297 nM | 947 nM | 337 nM | – | – | – | – | – | – | – | –
CC1(C)Oc2cc([C@]34CC5CC(C[C@@](N=[N+]=[N-])(C5)C3)C4)cc(O)c2[C@@H]2C[C@H](O)CC[C@H]21 | 18.6 nM | 38.4 nM | 24.8 nM | – | 26% | 61% | 73% | 4.4 nM | – | inactive | –
CC1(C)Oc2cc([C@]34CC5CC(C[C@@](CC#N)(C5)C3)C4)cc(O)c2[C@@H]2C[C@H](O)CC[C@H]21 | 2.6 nM | 4.4 nM | 4.6 nM | 83.1 nM | inactive | inactive | 78% | 5.4 nM | -78% | – | –
CC1(C)Oc2cc([C@]34CC5CC(C[C@@](CN=[N+]=[N-])(C5)C3)C4)cc(O)c2[C@@H]2C[C@H](O)CC[C@H]21 | 4.4 nM | 26.4 nM | 9.6 nM | – | 60% | 67% | 45% | 2.4 nM | – | inactive | –
CC1(C)Oc2cc([C@]34CC5CC(C[C@@](N=C=S)(C5)C3)C4)cc(O)c2[C@@H]2C[C@H](O)CC[C@H]21 | – | – | – | – | 25% | 54% | 68% | 12 nM | – | inactive | Ki [11]: 35.7 nM; Activity [12]: 54%; Ki ([1]; read-out: Ki(app)): 35.4 nM; Ki ([2]; read-out: Ki(app)): 31.7 nM; Ki [13]: 58.6 nM; Activity [14]: 26%; Ki [15]: 35.4 nM; Activity [16]: Active; Ki [17]: 96 nM; Ki ([3]; read-out: Ki(app)): 13.1 nM
